RGS4 act: potentiators or activators of RGS4. AID 463111. B-score at 10 µM. HEK293 M3R/inducible RGS4, carbachol calcium flux Fluo4; hits give low values. 310,000 tested, 0.92% active;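 active = B-score of the integrated calcium signal more than 4 SD below the library mean, with starting fluorescence not abnormally high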;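 also: negative B-score means reduced calcium response which marks RGS4 activation or potentiation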
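Assay system: HEK293 FlpIn-TREx cells, stable M3R, doxycycline-inducible RGS4 / Probe or stimulus: carbachol, ECmax concentration / Times: overnight RGS4 induction, 30 min dye load 37 °C, 20 min compound RT / Signal: kinetic calcium fluorescence imaging with Fluo4-AM dye, 2 µM / Measure: Agonist-evoked peak-minus-minimum fluorescence over baseline, integrated ratio, B score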
MrgX1 antag: blocks BAM8-22 activation of human MrgX1 receptor. Q96LB2. MRGX1-HEK293 calcium flux, Fluo-4, BAM8-22 antagonism; hits give low values. B-score at 10 µM. 310,000 tested, 1.3% active. AID 588676;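 active = calcium-response B-score plate-corrected more than 3 library SD below zero, starting fluorescence within 5 deviations, no agonist response on first addition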;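 also: peak minus trough fluorescence over baseline after final BAM8-22 challenge near maximal dose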
Target sequence (Q96LB2 whole entry, looked up): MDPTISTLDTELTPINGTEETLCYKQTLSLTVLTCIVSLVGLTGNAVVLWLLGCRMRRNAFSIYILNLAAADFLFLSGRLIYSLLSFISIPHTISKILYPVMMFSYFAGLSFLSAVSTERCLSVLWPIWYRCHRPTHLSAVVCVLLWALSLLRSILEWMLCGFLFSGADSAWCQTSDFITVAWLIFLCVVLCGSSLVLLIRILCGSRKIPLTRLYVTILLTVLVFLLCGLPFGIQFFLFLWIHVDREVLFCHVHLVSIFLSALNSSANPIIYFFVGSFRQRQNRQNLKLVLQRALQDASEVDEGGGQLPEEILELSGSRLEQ
MrgX1 allo act: allosterically activates human MrgX1 receptor signaling; MrgX1-HEK293, Fluo-4 calcium flux, FDSS; hits give high values; Q96LB2; B-score at 10 µM; AID 588675; 310,000 tested, 0.63% active;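 active = plate-corrected calcium response at least 3 library SD above typical, normal starting fluorescence, not activating the receptor alone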;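 also: compound read alongside a low EC10 to EC30 dose of BAM8-22 agonist; peak minus trough fluorescence over baseline measured at the second addition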
MrgX1 agonist: agonists of human MrgX1 receptor | MrgX1-HEK293 cells, Fluo-4 calcium fluorescence, agonist mode; hits give high values | AID 588627 | B-score at 10 µM | 310,000 tested, 0.44% active;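 active = calcium response B-score plate-corrected fluorescence ratio at least 3 library SD, with starting fluorescence B-score inside 5 SD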
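System: HEK293 cells stably expressing human MrgX1 receptor; Dosing: test compound in the initial addition of three; Schedule: overnight plating, then 30 min 37 °C plus 30 min room-temperature dye loading; Detection: kinetic calcium dye fluorescence, Fluo-4 NW; Controls: per-plate positive and negative controls for Z′ factor.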
RGS4 inh: inhibitors of human RGS4; AID 463165; B-score at 10 µM; 310,000 tested, 0.45% active; HEK293 M3R/RGS4 inducible, Fluo-4 calcium flux; hits give high values; triggered by carbachol at its EC20;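 active = B-score, a plate-corrected calcium signal, over three deviations above library mean, with baseline fluorescence within five deviations of library mean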;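 also: RGS4 expression induced by doxycycline in cells with stable M3 receptor; B-score is computed from the integrated fluorescence ratio over baseline after carbachol; higher B-score means a larger calcium signal and so more RGS4 inhibition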
Target sequence (P49798 whole entry, looked up): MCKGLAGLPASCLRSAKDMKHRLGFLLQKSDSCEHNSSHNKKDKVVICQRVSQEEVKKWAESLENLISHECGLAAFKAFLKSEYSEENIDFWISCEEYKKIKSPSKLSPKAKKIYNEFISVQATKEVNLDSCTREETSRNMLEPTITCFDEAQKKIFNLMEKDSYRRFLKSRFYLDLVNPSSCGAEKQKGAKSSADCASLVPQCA
RGS4 act valid: RGS4 activation, validation assay; AID 602282; HEK293 M3R/RGS4 inducible, carbachol calcium flux Fluo4; inhibition, % at 10 µM; shares compounds with RGS4 act; 1,100 tested, 89% active;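 active = inhibition above 3 SD of the buffer control wells, cut at about 41% in these data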;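 also: signal is the integrated peak-minus-minimum Fluo4 fluorescence over baseline ratio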
M3R Ca counter: RGS4 activator counter-screen hit in non-induced cells. shares compounds with RGS4 act. HEK293 M3R non-induced RGS4, Fluo4 calcium flux; after carbachol challenge at its EC90. inhibition, % at 10 µM. 1,100 tested, 82% active. AID 602283;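 active = inhibition exceeding 3 SD of buffer-only control wells, cut at about 26% in these data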;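 also: percent drop in integrated peak-minus-baseline over baseline Fluo4 ratio after carbachol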
Active calls of the source: *; i = inactive; . = no result given. Only some compounds are listed: those with a hit (about 3.5% of all), similar ones and a draw of the others.

SMILES	RGS4 act	MrgX1 antag	MrgX1 allo act	MrgX1 agonist	RGS4 inh	RGS4 act valid	M3R Ca counter
Cc1cccc(-c2n[nH]c(=S)n2Cc2ccccc2)c1	-8*	i	i	i	i	0	0
[2H]c1c([2H])c([2H])c(C(=O)c2sc(N3CCCCCC3)nc2-c2ccccc2)c([2H])c1[2H]	-8.3*	i	i	i	i	92*	61*
Cc1cc(C)c(NC(=O)CNC(=O)COC(=O)/C=C/c2cccs2)c(C)c1	i	i	i	i	i	.	.
CC1CCN(c2ccc(C(=O)NCc3ccco3)cc2[N+](=O)[O-])CC1	i	i	i	i	i	.	.
CCOCc1c(C(=O)NC2=Nc3ccccc3NC(CC)=C2C(=O)OCC)oc2ccccc12	-8.9*	i	i	i	i	76*	84*
CC(=O)Nc1cccc(NC(=O)c2cc(-c3cccnc3)nc3ccc(Cl)cc23)c1	-8.6*	i	i	i	i	46*	0
COc1ccc(N2CCN(CCCNC(=O)Cn3c(=O)c4cccn4c4ccccc43)CC2)cc1	i	i	i	i	i	.	.
Cc1ccc(S(=O)(=O)n2c(N)nc3ccccc32)cc1	-7.8*	i	i	i	i	92*	96*
Cc1cc(NC(=O)CSc2nnc(-c3c[nH]c4ccccc34)n2C)no1	i	i	i	i	i	.	.
Cc1cc(C)c2[nH]c(C)c(CN3CCCCCC3)c(=O)c2c1	-11*	i	i	i	i	42*	84*
CSCc1cc(N2CCOCC2)nc(-c2ccccc2)n1	i	i	i	i	i	.	.
Cc1cc2ncn(C(=O)c3c(-c4ccccc4)noc3C)c2cc1C	i	i	i	i	i	.	.
CN1/C(=C\C(=O)Nc2ccc(Br)cc2)C(C)(C)c2ccccc21	-9.2*	i	i	i	i	92*	96*
CC(C)c1nc(N2CCN(C(=O)c3ccccc3)CC2)c(C#N)c2c1COC(C)(C)C2	-8.8*	i	i	i	i	45*	84*
O=C(NNC(=S)NC(=O)c1cccc([N+](=O)[O-])c1)c1ccc(O)cc1	i	i	i	i	i	.	.
c1ccc(-c2nc(N3CCOCC3)cc(N3CCOCC3)n2)cc1	i	i	i	i	i	.	.
C=CC(=O)N(CCC)C(c1ccccc1)c1ccccc1OC (stereo not given)	i	i	i	i	i	.	.
O=C(COc1ccccc1)Nc1cccc(-c2nc3ccccc3[nH]2)c1	-8.1*	i	i	i	i	76*	37*
CC1CCCN(CCOc2cccc(Oc3ccccc3)c2)C1 (stereo not given)	-8.6*	i	i	i	i	90*	57*
N=C1C(c2ccccc2)=C(O)CN1CCO	i	i	i	i	i	.	.
Cc1cccc(C)c1C(=NCCCN(C)C)c1ccccc1	-9.4*	i	i	i	i	92*	80*
CCOc1ccc(N2CC(C(=O)Nc3cc(Cl)ccc3-n3cncn3)CC2=O)cc1 (stereo not given)	i	i	i	i	i	.	.
Nc1nnnn1/N=C/C=C/c1ccccc1	i	i	i	i	i	.	.
CN(CC(=O)Nc1ccc(Cl)cc1)C(=O)c1cc(-c2cccs2)nn1-c1ccccc1	-8.5*	i	i	i	i	88*	42*
O=C(NCC1CCN(c2ccc(S(=O)(=O)N3CCOCC3)cc2)CC1)c1ccc(Cl)cc1	-11*	i	i	i	i	92*	81*
SMILES	RGS4 act	MrgX1 antag	MrgX1 allo act	MrgX1 agonist	RGS4 inh	RGS4 act valid	M3R Ca counter
COc1ccc(-c2cc(C(=O)N3CCN(c4ccccc4O)CC3)c3ccccc3n2)cc1OC	-7.7*	i	i	i	i	92*	82*
O=C(N1CCN(c2ncccn2)CC1)C12CC3CC(CC(C3)C1)C2	i	i	i	i	i	.	.
COc1ccc(C)cc1NC(=O)C/C(C)=N/NC(=O)Cc1cccc2ccccc12	i	i	i	i	i	.	.
Cc1nc2nc(SCC(=O)NCCCN3CCCCCC3)nn2c(C)c1Cc1ccccc1Cl	-7.9*	i	i	i	i	82*	45*
CCOC(=O)C1CCCN(C(=O)c2ccc3nc(-c4cccc(OC)c4)oc3c2)C1 (stereo not given)	-8.7*	i	i	i	i	54*	84*
OCCCNc1cc(-c2ccccc2)nc2cc(-c3ccc(F)cc3)nn12	-8.8*	i	i	i	i	68*	42*
O=S(=O)(Nc1nc2ccccc2s1)c1cc(F)ccc1F	i	i	i	i	i	.	.
CN(CCN(C)C(C)(C)C)C(=O)C(c1ccccc1)c1ccccc1	-12*	i	i	i	i	94*	75*
O=C(COc1cccc(Br)c1)N/N=C1\CCSC1	i	i	i	i	i	.	.
CC(C(=O)NCC1(c2ccccc2)CCCC1)N1CCCC1 (stereo not given)	-7.9*	i	i	i	i	64*	84*
CC(C)Cn1c(-c2ccncc2)n[nH]c1=S	i	i	i	i	i	.	.
CCCCn1c(-c2csc(CCC)c2)n[nH]c1=S	-12*	i	i	i	i	58*	84*
O=S(=O)(Nc1cccc(-c2nnco2)c1)c1ccc(F)cc1F	i	i	i	i	i	.	.
COc1cc(NC(=O)Nc2cccc(Cl)c2)c(OC)cc1NC(=O)CN1CCCCC1	-11*	i	i	i	i	38*	0
Cc1ccnc(Nc2nc(-c3ccc(F)cc3)cs2)c1	-8.8*	i	i	i	i	92*	74*
S=C(Nc1cc(Cl)cc(Cl)c1)N1CCN(c2ccccn2)CC1	i	i	i	i	i	.	.
c1ccc(OCCN2CCN(C(c3ccccc3)c3ccccc3)CC2)cc1	i	i	i	i	i	.	.
Cc1ccc(CN2CCC(c3cc(-c4cccs4)n[nH]3)CC2)cc1	-17*	i	i	i	i	91*	68*
COc1ccc(C(CNc2nc(-c3cccnc3)nc3ccccc23)N(C)C)cc1 (stereo not given)	-9.3*	i	i	i	i	60*	84*

Screens from PubChem.
